Legend:
[1] = AUC (0 to t) in Wistar rat at 1 mg/kg, iv after 0.25 to 24 hrs by LC/MS/MS method; type: ADME, organism-based; parameters: dose 1 mg/kg, time 0.25-24 hr, route intravenous; settings: in vivo
Procedure, shortened: (§1)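 Male Wistar rats were given a single intravenous dose. The vehicle was NMP 10%, PEG-300 15%, and 0.1M ammonium acetate buffer q.s. (pH 3). Plasma concentration–time profiles were used to derive AUC0-t, Vss, clearance (mL/min/kg) and t1/2.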

[2] = Half life in Wistar rat at 1 mg/kg, iv after 0.25 to 24 hrs by LC/MS/MS method; type: ADME, organism-based; settings: in vivo; procedure, shortened: as §1
[3] = Half life in mouse liver microsomes pre-incubated at 37 degC for 5 mins before NADPH addition and measured after 30 mins by LC/MS/MS method; type: ADME, microsome
[4] = Drug metabolism in human liver microsomes assessed as drug recovery pre-incubated at 37 degC for 5 mins before NADPH addition and measured after 30 mins by LC/MS/MS method; type: ADME, microsome; settings: read-out: Drug recovery
[5] = Drug metabolism in mouse liver microsomes assessed as metabolic turnover rate per 0.125 mg/ml protein pre-incubated at 37 degC for 5 mins before NADPH addition and measured after 30 mins by LC/MS/MS method; type: ADME, microsome; settings: 0.5 h
[6] = Volume of distribution at steady state in Wistar rat at 1 mg/kg, iv after 0.25 to 24 hrs by LC/MS/MS method; type: ADME, organism-based; settings: in vivo, read-out: Vdss; procedure, shortened: as §1
[7] = Clearance in Wistar rat at 1 mg/kg, iv after 0.25 to 24 hrs by LC/MS/MS method; type: ADME, organism-based; settings: in vivo; procedure, shortened: as §1
[8] = Drug metabolism in human liver microsomes assessed as metabolic turnover rate per 0.125 mg/ml protein pre-incubated at 37 degC for 5 mins before NADPH addition and measured after 30 mins by LC/MS/MS method; type: ADME, microsome; settings: 0.5 h
[9] = Half life in human liver microsomes pre-incubated at 37 degC for 5 mins before NADPH addition and measured after 30 mins by LC/MS/MS method; type: ADME, microsome
[10] = Drug metabolism in rat liver microsomes assessed as drug recovery pre-incubated at 37 degC for 5 mins measured after 30 mins in absence of NADPH by LC/MS/MS method; type: ADME, microsome; settings: read-out: Drug recovery
[11] = Drug metabolism in rat liver microsomes assessed as drug recovery pre-incubated at 37 degC for 5 mins before NADPH addition and measured after 30 mins by LC/MS/MS method; type: ADME, microsome; settings: read-out: Drug recovery
[12] = Drug metabolism in rat liver microsomes assessed as metabolic turnover rate per 0.125 mg/ml protein pre-incubated at 37 degC for 5 mins before NADPH addition and measured after 30 mins by LC/MS/MS method; type: ADME, microsome; settings: 0.5 h
Adenosine deaminase = molecular target: T1, Adenosine deaminase (Bos taurus, UniProt P56658); assay: Inhibition of bovine adenosine deaminase pre-incubated for 5 mins before adenosine addition; settings: read-out: Ki
T1 sequence (P56658 whole entry): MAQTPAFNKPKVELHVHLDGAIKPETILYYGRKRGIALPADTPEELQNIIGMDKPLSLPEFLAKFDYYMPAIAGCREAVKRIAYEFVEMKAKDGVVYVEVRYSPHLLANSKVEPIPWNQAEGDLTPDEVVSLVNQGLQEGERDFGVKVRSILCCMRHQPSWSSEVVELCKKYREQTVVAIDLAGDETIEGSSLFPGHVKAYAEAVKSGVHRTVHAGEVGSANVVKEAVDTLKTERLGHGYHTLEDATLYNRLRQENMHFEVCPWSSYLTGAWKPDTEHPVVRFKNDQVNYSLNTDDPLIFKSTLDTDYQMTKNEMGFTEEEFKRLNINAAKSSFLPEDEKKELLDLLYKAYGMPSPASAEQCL

[13] = Half life in rat liver microsomes pre-incubated at 37 degC for 5 mins before NADPH addition and measured after 30 mins by LC/MS/MS method; type: ADME, microsome
[14] = Drug metabolism in mouse liver microsomes assessed as drug recovery pre-incubated at 37 degC for 5 mins measured after 30 mins in absence of NADPH by LC/MS/MS method; type: ADME, microsome; settings: read-out: Drug recovery
[15] = Drug metabolism in human liver microsomes assessed as drug recovery pre-incubated at 37 degC for 5 mins measured after 30 mins in absence of NADPH by LC/MS/MS method; type: ADME, microsome; settings: read-out: Drug recovery
[16] = Drug metabolism in mouse liver microsomes assessed as drug recovery pre-incubated at 37 degC for 5 mins before NADPH addition and measured after 30 mins by LC/MS/MS method; type: ADME, microsome; settings: read-out: Drug recovery
Rattus norvegicus [17] = assay: Plasma concentration in Wistar rat at 1 mg/kg, iv after 1 hr by LC/MS/MS method; type: ADME, organism-based; settings: in vivo, BLD = below limit of detection; procedure, shortened: as §1
Rattus norvegicus [18] = assay: Clearance in Wistar rat at 1 mg/kg, iv after 1 hr by LC/MS/MS method; type: ADME, organism-based; settings: in vivo, BLD = below limit of detection; procedure, shortened: as §1

SMILES	AUC(0-t) [1]	half-life [2]	half-life [3]	remaining at 0.5 h [4]	Drug metabolism [5]	Vd [6]	clearance [7]	Drug metabolism [8]	half-life [9]	remaining at 0.5 h [10]	remaining at 0.5 h [11]	Drug metabolism [12]	Ki (Adenosine deaminase)	half-life [13]	remaining at 0.5 h [14]	remaining at 0.5 h [15]	remaining at 0.5 h [16]	Cp (Rattus norvegicus [17])	CL (Rattus norvegicus [18])
C[C@H](O)[C@@H](CCc1cccc(C(F)(F)F)c1)n1cnc(C(N)=O)c1	1.42 µM·h	56.4 min	> 30 min	79%	0.04 nmol/min/mg	2 L/kg	33.3 mL/min/kg	0.06 nmol/min/mg	> 30 min	92%	87%	0.04 nmol/min/mg	5.9 nM	> 30 min	93%	94%	89%		
CCCCCC[C@H]([C@H](C)O)n1cnc2c(N)ncnc21 [(+)-EHNA]	0.35 µM·h												2.2 nM					Bld	Bld

— ChEMBL document CHEMBL4177582, “Modifications of flexible nonyl chain and nucleobase head group of (+)-erythro-9-(2's-hydroxy-3's-nonyl)adenine [(+)-EHNA] as adenosine deaminase inhibitors” (Bioorg Med Chem, 2017)
